Experimental data taken from ChEMBL document CHEMBL4665669, “Novel tertiary sulfonamide derivatives containing benzimidazole moiety as potent anti-gastric cancer agents: Design, synthesis and SAR studies” (Eur J Med Chem, 2019).
Active and inactive are the calls of the source.

What was measured:
[1] = system: HGC-27; assay: Induction of apoptosis in human HGC-27 cells assessed as downregulation of c-IAP1 level at 0.5 to 1.5 umol/L after 48 hrs Western blot analysis; format: functional, cell-based; details: dose micromol/L 0.5-1.5, time 48.0 hrs
Summary of the method: (§1)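 Western blot. Cells were treated with compound concentrations or DMSO for 48 h, then lysed, and lysates were denatured, run on SDS-PAGE and transferred to nitrocellulose. After blocking in 5% skimmed milk, membranes were incubated with primary antibodies at 4 °C for 8 h, then secondary antibodies, with ECL detection.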

[2] = system: SGC-7901; assay: Cell cycle arrest in human SGC-7901 cells assessed as accumulation at G2/M phase at 0.5 to 1.5 umol/L after 48 hrs by RNase/propidium iodide staining based flow cytometry; format: functional; details: dose micromol/L 0.5-1.5, time 48.0 hrs
Summary of the method: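 MGC-803, SGC-7901 and HGC-27 cells were seeded in 6-well plates and treated 48 h with compound or DMSO. Cells were then harvested and fixed in 70% cold ethanol at 4 °C for 8 h, and cell-cycle phase distribution was quantified by flow cytometry.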

[3] = system: HGC-27; assay: Induction of apoptosis in human HGC-27 cells after 48 hrs by flow cytometry analysis; format: functional, cell-based; details: dose micromol/L 0.5-1.5, time 48.0 hrs
[4] = system: MGC-803; assay: Induction of apoptosis in human MGC-803 cells assessed as upregulation of NOXA level at 0.5 to 1.5 umol/L after 48 hrs Western blot analysis; format: functional, cell-based; details: dose micromol/L 0.5-1.5, time 48.0 hrs; summary of the method: as §1
[5] = system: MGC-803; assay: Anticancer activity against human MGC-803 cells assessed as inhibition of cell proliferation after 48 hrs by MTT assay; format: functional, cell-based
Summary of the method: (§2)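 MTT assay with 48 h compound exposure. MTT solution was then added and incubated 4 h at 37 °C, the supernatant discarded and formazan dissolved in DMSO, with absorbance read at 490 nm. IC50 values were calculated from three independent experiments, reported as mean SD.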

[6] = system: MGC-803; assay: Induction of apoptosis in human MGC-803 cells assessed as downregulation of c-IAP1 level at 0.5 to 1.5 umol/L after 48 hrs Western blot analysis; format: functional, cell-based; details: dose micromol/L 0.5-1.5, time 48.0 hrs; summary of the method: as §1
[7] = system: SGC-7901; assay: Induction of apoptosis in human SGC-7901 cells induction of DNA fragmentation at 0.5 to 1.5 umol/L after 48 hrs by imaging analysis; format: functional, cell-based; details: dose micromol/L 0.5-1.5, time 48.0 hrs
[8] = system: HGC-27; assay: Inhibition of colony formation in human HGC-27 cells at 0.5 to 1.5 umol/L after 7 days by crystal violet staining based assay; format: functional, cell-based; details: dose micromol/L 0.5-1.5, time 7.0 day
Summary of the method: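 5000 cells per well seeded and held 24 h at 37 °C, 5% CO2, then exposed to graded concentrations (0.5, 1, 1.5 µmol/L). After 7 days the medium was removed and wells were washed twice with PBS. Colonies fixed in 4% paraformaldehyde and stained with 0.1% crystal violet.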

[9] = system: SGC-7901; assay: Cell cycle arrest at G2 phase in human SGC-7901 cells assessed as downregulation of Cyclin B level at 0.5 to 1.5 umol/L after 48 hrs by Western blot analysis; format: functional, cell-based; details: dose micromol/L 0.5-1.5, time 48.0 hrs; summary of the method: as §1
[10] = system: SGC-7901; assay: Inhibition of Ras/Raf/MEK/ERK signalling pathway in human SGC-7901 cells assessed as downregulation of FoxO3a expression at 0.5 to 1.5 umol/L after 48 hrs by Western blot analysis; format: cell-based; details: dose micromol/L 0.5-1.5, time 48.0 hrs
Summary of the method: (§3)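 Cells treated with graded concentrations or DMSO for 48 h, then harvested and lysed. Lysates denatured, resolved by SDS-PAGE and transferred to nitrocellulose. Membranes blocked with 5% skimmed milk and probed with primary antibodies at 4 °C for 8 h, then with secondary antibodies. Bands detected by ECL.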

[11] = system: HGC-27; assay: Inhibition of Ras/Raf/MEK/ERK signalling pathway in human HGC-27 cells assessed as downregulation of FoxO3a expression at 0.5 to 1.5 umol/L after 48 hrs by Western blot analysis; format: cell-based; details: dose micromol/L 0.5-1.5, time 48.0 hrs; summary of the method: as §3
[12] = system: MGC-803; assay: Inhibition of Akt/mTOR signalling pathway in human MGC-803 cells assessed as decrease in AKT phosphorylation at Ser473 residue at 0.5 to 1.5 umol/L after 48 hrs by Western blot analysis; format: cell-based; details: dose micromol/L 0.5-1.5, time 48.0 hrs; summary of the method: as §3
[13] = system: MGC-803; assay: Cell cycle arrest at M phase in human MGC-803 cells assessed as upregulation of p-Histone-3 level at 0.5 to 1.5 umol/L after 48 hrs by Western blot analysis; format: functional, cell-based; details: dose micromol/L 0.5-1.5, time 48.0 hrs; summary of the method: as §1
[14] = system: HGC-27; assay: Inhibition of Ras/Raf/MEK/ERK signalling pathway in human HGC-27 cells assessed as decrease in c-Raf phosphorylation after 48 hrs by Western blot analysis; format: cell-based; details: dose micromol/L 0.5-1.5, time 48.0 hrs; summary of the method: as §3
[15] = system: HGC-27; assay: Inhibition of Ras/Raf/MEK/ERK signalling pathway in human HGC-27 cells assessed as decrease in ERK1/2 phosphorylation after 48 hrs by Western blot analysis; format: cell-based; details: dose micromol/L 0.5-1.5, time 48.0 hrs; summary of the method: as §3
[16] = system: HGC-27; assay: Cell cycle arrest at M phase in human HGC-27 cells assessed as upregulation of p-Histone-3 level at 0.5 to 1.5 umol/L after 48 hrs by Western blot analysis; format: functional, cell-based; details: dose micromol/L 0.5-1.5, time 48.0 hrs; summary of the method: as §1
[17] = system: HGC-27; assay: Inhibition of Akt/mTOR signalling pathway in human HGC-27 cells assessed as decrease in AKT phosphorylation at Ser473 residue at 0.5 to 1.5 umol/L after 48 hrs by Western blot analysis; format: cell-based; details: dose micromol/L 0.5-1.5, time 48.0 hrs; summary of the method: as §3
[18] = system: SGC-7901; assay: Inhibition of Ras/Raf/MEK/ERK signalling pathway in human SGC-7901 cells assessed as decrease in MEK1 phosphorylation after 48 hrs by Western blot analysis; format: cell-based; details: dose micromol/L 0.5-1.5, time 48.0 hrs; summary of the method: as §3
[19] = system: SGC-7901; assay: Induction of apoptosis in human SGC-7901 cells assessed as downregulation of Mcl-1 level at 0.5 to 1.5 umol/L after 48 hrs Western blot analysis; format: functional, cell-based; details: dose micromol/L 0.5-1.5, time 48.0 hrs; summary of the method: as §1
[20] = system: MGC-803; assay: Inhibition of Ras/Raf/MEK/ERK signalling pathway in human MGC-803 cells assessed as decrease in c-Raf phosphorylation after 48 hrs by Western blot analysis; format: cell-based; details: dose micromol/L 0.5-1.5, time 48.0 hrs; summary of the method: as §3
[21] = system: MGC-803; assay: Induction of apoptosis in human MGC-803 cells assessed as cleavage of caspase-7 at 0.5 to 1.5 umol/L after 48 hrs Western blot analysis; format: functional, cell-based; details: dose micromol/L 0.5-1.5, time 48.0 hrs; summary of the method: as §1
[22] = system: MCF7; assay: Anticancer activity against human MCF7 cells assessed as inhibition of cell proliferation after 48 hrs by MTT assay; format: functional, cell-based; details: MCF7, 48 h; summary of the method: as §2
[23] = system: HGC-27; assay: Induction of apoptosis in human HGC-27 cells induction of DNA fragmentation at 0.5 to 1.5 umol/L after 48 hrs by imaging analysis; format: functional, cell-based; details: dose micromol/L 0.5-1.5, time 48.0 hrs
[24] = system: HGC-27; assay: Anticancer activity against human HGC-27 cells assessed as cell growth at 0.5 to 1.5 umol/L after 48 hrs by MTT assay relative to control; format: functional; details: dose micromol/L 0.5-1.5
[25] = system: HGC-27; assay: Induction of apoptosis in human HGC-27 cells assessed as downregulation of Mcl-1 level at 0.5 to 1.5 umol/L after 48 hrs Western blot analysis; format: functional, cell-based; details: dose micromol/L 0.5-1.5, time 48.0 hrs; summary of the method: as §1
[26] = system: SGC-7901; assay: Cell cycle arrest at G2 phase in human SGC-7901 cells assessed as downregulation of CDK1 level at 0.5 to 1.5 umol/L after 48 hrs by Western blot analysis; format: functional, cell-based; details: dose micromol/L 0.5-1.5, time 48.0 hrs; summary of the method: as §1
[27] = system: MGC-803; assay: Induction of apoptosis in human MGC-803 cells assessed as induction of DNA fragmentation at 0.5 to 1.5 umol/L after 48 hrs by imaging analysis; format: functional, cell-based; details: dose micromol/L 0.5-1.5, time 48.0 hrs
[28] = system: MGC-803; assay: Inhibition of Ras/Raf/MEK/ERK signalling pathway in human MGC-803 cells assessed as decrease in MEK1 phosphorylation after 48 hrs by Western blot analysis; format: cell-based; details: dose micromol/L 0.5-1.5, time 48.0 hrs; summary of the method: as §3
[29] = system: HGC-27; assay: Cell cycle arrest at G2 phase in human HGC-27 cells assessed as downregulation of CDK1 level at 0.5 to 1.5 umol/L after 48 hrs by Western blot analysis; format: functional, cell-based; details: dose micromol/L 0.5-1.5, time 48.0 hrs; summary of the method: as §1
[30] = system: MGC-803; assay: Induction of apoptosis in human MGC-803 cells after 48 hrs by flow cytometry analysis; format: functional, cell-based; details: dose micromol/L 0.5-1.5, time 48.0 hrs

COc1cc(N(Cc2nc3ccccc3[nH]2)S(=O)(=O)c2ccc(C)cc2)cc(OC)c1OC
1020 nM: IC50 ([5]; MGC-803, 48 h)
5.4 µM: IC50 [22]
<2: fold change (FC) [24]
active: Activity [1] | Activity [2] | Activity [3] Dose-dependent effect | Activity [4] | Activity [5] Dose-dependent effect | Activity [6] | Activity [7] | inhibition [8] | Activity [9] | inhibition [10] | inhibition [11] | inhibition [12] | Activity [13] | inhibition [14] Dose-dependent effect | inhibition [15] Dose-dependent effect | Activity [16] | inhibition [17] | inhibition [18] Dose-dependent effect | Activity [19] | inhibition [20] Dose-dependent effect | Activity [21] | Activity [23] | Activity [25] | Activity [26] | Activity [27] | inhibition [28] Dose-dependent effect | Activity [29] | Activity [30] Dose-dependent effect
